Blank lines part the entries; values can stand above or below the molecule they belong to.
Legend:
[1] = molecular target: T1, ABCG2 (Homo sapiens, UniProt Q9UNQ0); test: Activation of human ABCG2-mediated ATPase activity preincubated for 2 mins followed by ATP addition at 100 nM and measured after 20 mins by colorimetric assay relative to control; settings: read-out: Activity
T1 sequence (Q9UNQ0 whole entry): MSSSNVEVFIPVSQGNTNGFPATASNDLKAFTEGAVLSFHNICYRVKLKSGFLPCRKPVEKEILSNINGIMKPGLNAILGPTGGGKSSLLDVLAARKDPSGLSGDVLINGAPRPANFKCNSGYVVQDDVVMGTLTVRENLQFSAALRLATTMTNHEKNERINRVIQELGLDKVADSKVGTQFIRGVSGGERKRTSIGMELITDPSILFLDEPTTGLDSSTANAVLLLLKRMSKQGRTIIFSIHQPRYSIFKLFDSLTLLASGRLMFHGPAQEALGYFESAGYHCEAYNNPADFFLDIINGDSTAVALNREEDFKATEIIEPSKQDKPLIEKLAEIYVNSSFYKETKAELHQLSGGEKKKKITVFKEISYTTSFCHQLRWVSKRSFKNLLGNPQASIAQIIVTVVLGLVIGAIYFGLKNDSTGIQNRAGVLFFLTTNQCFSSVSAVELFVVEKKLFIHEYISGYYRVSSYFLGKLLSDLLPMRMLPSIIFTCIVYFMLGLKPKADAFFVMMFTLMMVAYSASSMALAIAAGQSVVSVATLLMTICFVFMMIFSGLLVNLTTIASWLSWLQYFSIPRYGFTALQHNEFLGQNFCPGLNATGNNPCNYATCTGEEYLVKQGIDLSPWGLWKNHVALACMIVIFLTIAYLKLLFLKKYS
Procedure, shortened: (§1)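 Total membrane vesicles from High-Five insect cells expressing human ABCG2 (hypotonic lysis, differential centrifugation), 10 μg protein/tube, in MES-Tris pH 6.8 buffer with KCl, MgCl2, NaN3, EGTA, ouabain, DTT. Compound in DMSO added ± sodium orthovanadate (0.3 mM), DMSO control. Preincubated 2 min at 37°C, then 5 mM ATP, 20 min. SDS stop, Pi measured colorimetrically. Three independent experiments in duplicate, mean ± SE.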

[2] = molecular target: T2, Adenosine receptor A3 (Homo sapiens, UniProt P0DMS8); test: Binding affinity towards human adenosine A3 receptor
T2 sequence (P0DMS8 whole entry): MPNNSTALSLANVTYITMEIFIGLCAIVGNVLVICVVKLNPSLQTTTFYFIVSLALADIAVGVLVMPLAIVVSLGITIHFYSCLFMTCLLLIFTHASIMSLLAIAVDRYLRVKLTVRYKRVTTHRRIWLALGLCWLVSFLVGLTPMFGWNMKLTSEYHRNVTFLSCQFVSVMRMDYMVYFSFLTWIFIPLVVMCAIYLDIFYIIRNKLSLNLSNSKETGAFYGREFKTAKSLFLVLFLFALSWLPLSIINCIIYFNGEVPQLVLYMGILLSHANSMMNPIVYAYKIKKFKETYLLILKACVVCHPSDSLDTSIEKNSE

[3] = molecular target: T1, ABCG2; test: Activation of human ABCG2-mediated ATPase activity preincubated for 2 mins followed by ATP addition at 2.5 uM and measured after 20 mins by colorimetric assay relative to control; settings: read-out: Activity; procedure, shortened: as §1
[4] = molecular target: T1, ABCG2; test: Activation of human ABCG2-mediated ATPase activity preincubated for 2 mins followed by ATP addition at 10 uM and measured after 20 mins by colorimetric assay relative to control; settings: read-out: Activity; procedure, shortened: as §1
[5] = molecular target: T1, ABCG2; test: Inhibition of human ABCG2-mediated ATPase activity preincubated for 2 mins followed by ATP addition at 10 uM and measured after 20 mins by colorimetric assay relative to control; procedure, shortened: as §1
[6] = molecular target: T1, ABCG2; test: Effect on human ABCG2 transporter preincubated for 2 mins followed by ATP addition assessed as basal ATPase activity at 2.5 uM and measured after 20 mins by colorimetric assay relative to control; settings: read-out: Activity; procedure, shortened: as §1
[7] = molecular target: T1, ABCG2; test: Inhibition of human ABCG2-mediated ATPase activity preincubated for 2 mins followed by ATP addition at 2.5 uM and measured after 20 mins by colorimetric assay relative to control; procedure, shortened: as §1
[8] = molecular target: T3, Broad substrate specificity ATP-binding cassette transporter ABCG2 (Homo sapiens, UniProt Q9UNQ0); test: Inhibition of human ABCG2-mediated ATPase activity preincubated for 2 mins followed by ATP addition and measured after 20 mins by colorimetric assay; procedure, shortened: as §1
T3 sequence (Q9UNQ0 whole entry): T1 sequence (Q9UNQ0 whole entry)

[9] = molecular target: T1, ABCG2; test: Inhibition of human ABCG2 in human R5 cells assessed as inhibition of mitoxantrone efflux at 10 uM measured by flow cytometric analysis relative to control; assay type: cell-based; settings: probe mitoxantrone
Procedure, shortened: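 HEK293 cells transfected with full-length ABCG2 (R-5) or empty pcDNA vector, grown in MEM with 10% FBS and 2 mg/ml G418. Cells incubated in IMDM with 5% FBS, 5 μM mitoxantrone (final) ± compound, 37°C for 45 min. Washed in cold IMDM, resuspended in cold PBS with 1% BSA, read by flow cytometry.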

[10] = molecular target: T1, ABCG2; test: Activation of human ABCG2-mediated ATPase activity preincubated for 2 mins followed by ATP addition at 2.5 M and measured after 20 mins by colorimetric assay relative to control; set-up: dose or concentration left out as unconfirmed; settings: read-out: Activity; procedure, shortened: as §1
[11] = molecular target: T1, ABCG2; test: Activation of human ABCG2-mediated ATPase activity preincubated for 2 mins followed by ATP addition at 10 M and measured after 20 mins by colorimetric assay relative to control; set-up: dose or concentration left out as unconfirmed; settings: read-out: Activity; procedure, shortened: as §1
[12] = molecular target: T3, Broad substrate specificity ATP-binding cassette transporter ABCG2; test: Activation of human ABCG2-mediated ATPase activity preincubated for 2 mins followed by ATP addition and measured after 20 mins by colorimetric assay; procedure, shortened: as §1
[13] = molecular target: T1, ABCG2; test: Effect on human ABCG2 transporter preincubated for 2 mins followed by ATP addition assessed as basal ATPase activity at 10 uM and measured after 20 mins by colorimetric assay relative to control; settings: read-out: Activity; procedure, shortened: as §1

Compound: COc1ccc(CCNC2=NC(I)=NC3=NC=CC32)cc1O (centres undefined)
activity at 20 min, 0.1 µM [1]: 79.6%
Ki [2]: ≥ 0.099 µM

Compound: CCOC(=O)C12CC1[C@@H](n1ccc3c(NCCCc4ccc(OC)c(O)c4)nc(C#Cc4ccccc4)nc31)[C@H](O)[C@@H]2O (single isomer, unassigned)
activity at 20 min, 0.1 µM [1]: 55.9%
Ki [2]: ≥ 0.099 µM

Compound: CNC(=O)C12CC1[C@@H](n1cnc3c(C)nc(C#Cc4ccc(F)c(F)c4)nc31)[C@H](O)[C@@H]2O (single isomer, unassigned)
activity at 20 min, 2.5 µM [3]: 49.6%
activity at 20 min, 10 µM [4]: 72.6%
Ki [2]: ≥ 0.099 µM

Compound: CNC(=O)C12CC1[C@@H](n1cnc3c(NCc4cccc(-n5cc(-c6ccc(F)c(F)c6)nn5)c4)nc(C#Cc4ccc(F)c(F)c4)nc31)[C@H](O)[C@@H]2O (single isomer, unassigned)
inhibition at 20 min, 2.5 µM [7]: 43.5%
IC50 [8]: 2.57 µM
inhibition at 10 µM [9]: 92.5%

Compound: CNC(=O)C12CC1[C@@H](n1cnc3c(N[C@H]4C[C@@H]4c4ccc(F)c(F)c4)nc(C#Cc4cccc(F)c4)nc31)[C@H](O)[C@@H]2O (single isomer, unassigned)
activity at 20 min, 2.5 µM [3]: 101%
EC50 [12]: 0.014 µM
inhibition at 10 µM [9]: 97.2%

Compound: CNC(=O)C12CC1[C@@H](n1cnc3cnc(C#Cc4ccc(F)c(F)c4)nc31)[C@H](O)[C@@H]2O (single isomer, unassigned)
activity at 20 min, 10 µM [4]: 64.2%
activity at 20 min, 2.5 µM [6]: ≤ 30%

Compound: OCC12CC1[C@@H](n1cnc3c(NCc4cccc(-n5cc(-c6ccc(F)c(F)c6)nn5)c4)nc(C#Cc4ccc(F)c(F)c4)nc31)[C@H](O)[C@@H]2O (single isomer, unassigned)
activity at 20 min, 2.5 µM [6]: ≤ 30%
activity at 20 min, 10 µM [13]: ≤ 30%

Other lines, results leading:

activity at 20 min, 0.1 µM [1]: 92.1%
Ki [2]: ≥ 0.099 µM
Compound: Cn1cnc2c(NCCc3ccccc3)nc(C#Cc3ccc(Cl)s3)nc21

activity at 20 min, 0.1 µM [1]: 95.9%
Ki [2]: ≥ 0.099 µM
Compound: Oc1ccc(CCNC2=NC(C#Cc3ccc(Cl)s3)=NC3=NC=NC32)cc1O (centres undefined)

inhibition at 20 min, 10 µM [5]: 44.5%
activity at 20 min, 2.5 µM [6]: ≤ 30%
Compound: CNC(=O)C12CC1[C@@H](n1cnc3c(NCc4cccc(-n5cc(-c6ccc(F)c(F)c6)nn5)c4)nc(C#Cc4ccc(C(F)(F)F)cc4)nc31)[C@H](O)[C@@H]2O (single isomer, unassigned)

activity at 20 min [10]: 112%
activity at 20 min [11]: 122%
Compound: CNC(=O)[C@H]1O[C@@H](n2cnc3c(NC)nc(C#Cc4ccc(Cl)s4)nc32)[C@H](O)[C@@H]1O

inhibition at 20 min, 10 µM [5]: 57.1%
activity at 20 min, 2.5 µM [6]: ≤ 30%
Compound: CNC(=O)C12CC1[C@@H](n1cnc3c(NCc4cccc(-n5cc(-c6ccc(F)c(F)c6)nn5)c4)nc(C#Cc4ccc(F)cc4F)nc31)[C@H](O)[C@@H]2O (single isomer, unassigned)

activity at 20 min [10]: 77.9%
activity at 20 min [11]: 40%
Compound: CCCNc1nc(C#Cc2ccc(Cl)s2)nc2c1ncn2[C@@H]1C2CC2(C(=O)NC)[C@@H](O)[C@H]1O (single isomer, unassigned)

activity at 20 min [10]: 75.2%
activity at 20 min [11]: 54.1%
Ki [2]: ≥ 0.099 µM
Compound: O[C@@H]1[C@H](O)C2CC2[C@H]1n1cnc2c(NCc3cccc(Cl)c3)nc(C#Cc3ccc(F)c(F)c3)nc21 (single isomer, unassigned)

activity at 20 min [10]: 89.1%
activity at 20 min [11]: 79%
Compound: CNc1nc(C#Cc2ccc(Cl)s2)nc2c1ncn2[C@@H]1C2CC2(C(=O)OC)[C@@H](O)[C@H]1O (single isomer, unassigned)

Reference: ChEMBL document CHEMBL5154735, “Interaction of A3 adenosine receptor ligands with the human multidrug transporter ABCG2” (Eur J Med Chem, 2022)
